Legend:
Liver [1] = experiment: Drug metabolism in mouse liver assessed as 5-(4-fluorophenyl)-4-hydroxy-3-(3-methoxyphenyl)oxazolidin-2-one formation at 488 mg/kg/day, po by LC-MS/MS analysis; type: ADME, organism-based; settings: in vivo
Summary of the method: (§1)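 Mice given compound orally as dietary admixture at 488 mg kg−1 day−1; liver concentrations of parent and metabolites determined by LC/MS/MS, metabolites quantified assuming extinction coefficient equal to parent.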

[2] = biological target: Acyl-CoA (8-3)-desaturase (Rattus norvegicus, UniProt Q920R3); experiment: Displacement of [3H]T-3364366 from D5D in rat liver microsomal membrane preincubated for 15 mins followed by radioligand addition measured after 150 mins by TopCount microscintillation counting assay; type: cell membranes
Sequence of Acyl-CoA (8-3)-desaturase (Rattus norvegicus, UniProt Q920R3) (Q920R3 whole entry): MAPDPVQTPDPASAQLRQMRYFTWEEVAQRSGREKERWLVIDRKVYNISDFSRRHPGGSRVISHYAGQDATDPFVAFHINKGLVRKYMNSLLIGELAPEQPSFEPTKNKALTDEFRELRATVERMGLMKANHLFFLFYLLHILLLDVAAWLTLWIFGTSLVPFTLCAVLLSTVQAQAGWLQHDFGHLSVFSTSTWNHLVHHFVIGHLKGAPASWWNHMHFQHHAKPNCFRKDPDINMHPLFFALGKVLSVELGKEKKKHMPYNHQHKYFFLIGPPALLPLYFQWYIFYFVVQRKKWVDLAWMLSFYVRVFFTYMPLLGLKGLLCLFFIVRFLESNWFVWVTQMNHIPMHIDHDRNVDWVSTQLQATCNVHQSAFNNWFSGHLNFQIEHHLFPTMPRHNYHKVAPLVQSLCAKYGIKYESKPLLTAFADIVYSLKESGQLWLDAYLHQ
Summary of the method: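 Rat liver microsome fraction (30 μg/well) preincubated 15 min with test compound at room temperature in 10 mM Tris-HCl pH 7.5, 100 mM KCl, 10 mM NaF buffer, 200 μL/well; bound ligand trapped on GF/C filters, washed 5× with ice-cold buffer, counted by scintillation. Nonspecific binding with 10 μM unlabeled T-3364366; IC50 from three-parameter logistic fit.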

[3] = Drug stability in mouse hepatocytes by LC-MS/MS analysis; type: ADME, cell-based, Hepatocyte
[4] = Drug metabolism in human hepatocytes assessed as 3-(5-(4-fluorophenyl)-4-hydroxy-2-oxooxazolidin-3-yl)phenyl hydrogen sulfate formation by LC-MS/MS analysis; type: ADME, cell-based, Hepatocyte
Summary of the method: (§2)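 Human or mouse hepatocytes incubated with compound; metabolites identified by LC/MS/MS and formation ratio (%) calculated as metabolite UV peak area after incubation over parent peak area before incubation × 100, assuming equal extinction coefficients.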

[5] = Drug stability in human hepatocytes by LC-MS/MS analysis; type: ADME, cell-based, Hepatocyte
Liver [6] = experiment: Drug metabolism in mouse liver assessed as 5-(4-fluorophenyl)-3-(3-hydroxyphenyl)oxazolidin-2-one formation at 488 mg/kg/day, po by LC-MS/MS analysis; type: ADME, organism-based; settings: in vivo; summary of the method: as §1
Liver [7] = experiment: Drug metabolism in mouse liver assessed as 3-(5-(4-fluorophenyl)-4-hydroxy-2-oxooxazolidin-3-yl)phenyl hydrogen sulfate formation at 488 mg/kg/day, po by LC-MS/MS analysis; type: ADME, organism-based; settings: in vivo; summary of the method: as §1
Liver [8] = experiment: Drug metabolism in mouse liver assessed as (2S,3S,4S,5R,6S)-6-(3-(5-(4-fluorophenyl)-2-oxooxazolidin-3-yl)phenoxy)-3,4,5-trihydroxytetrahydro-2H-pyran-2-carboxylic acid formation at 488 mg/kg/day, po by LC-MS/MS analysis; type: ADME, organism-based; settings: in vivo; summary of the method: as §1
[9] = Drug metabolism in mouse hepatocytes assessed as 5-(4-fluorophenyl)-4-hydroxy-3-(3-methoxyphenyl)oxazolidin-2-one formation by LC-MS/MS analysis; type: ADME, cell-based, Hepatocyte; summary of the method: as §2
Liver [10] = experiment: Drug metabolism in mouse liver assessed as 3-(5-(4-fluorophenyl)-2-oxooxazolidin-3-yl)phenyl hydrogen sulfate formation at 488 mg/kg/day, po by LC-MS/MS analysis; type: ADME, organism-based; settings: in vivo; summary of the method: as §1
[11] = Drug metabolism in mouse hepatocytes assessed as 5-(4-fluorophenyl)-3-(3-hydroxyphenyl)oxazolidin-2-one formation by LC-MS/MS analysis; type: ADME, cell-based, Hepatocyte; summary of the method: as §2
[12] = Drug metabolism in human hepatocytes assessed as 5-(4-fluorophenyl)-4-hydroxy-3-(3-methoxyphenyl)oxazolidin-2-one formation by LC-MS/MS analysis; type: ADME, cell-based, Hepatocyte; summary of the method: as §2
Liver [13] = experiment: Drug metabolism in mouse liver assessed as (2S,3S,4S,5R,6S)-6-(5-(4-fluorophenyl)-3-(3-methoxyphenyl)-2-oxooxazolidin-4-yloxy)-3,4,5-trihydroxytetrahydro-2H-pyran-2-carboxylic acid formation at 488 mg/kg/day, po by LC-MS/MS analysis; type: ADME, organism-based; settings: in vivo; summary of the method: as §1
[14] = biological target: Acyl-CoA (8-3)-desaturase (Homo sapiens, UniProt O60427); experiment: Inhibition of D5D in human HepG2 cells assessed as [14C]AA formation from [14C]DGLA preincubated for 30 mins followed by [14C]eicosatrienoic acid addition measured after 3 hrs by TLC analysis; type: cell-based
Sequence of Acyl-CoA (8-3)-desaturase (Homo sapiens, UniProt O60427) (O60427 whole entry): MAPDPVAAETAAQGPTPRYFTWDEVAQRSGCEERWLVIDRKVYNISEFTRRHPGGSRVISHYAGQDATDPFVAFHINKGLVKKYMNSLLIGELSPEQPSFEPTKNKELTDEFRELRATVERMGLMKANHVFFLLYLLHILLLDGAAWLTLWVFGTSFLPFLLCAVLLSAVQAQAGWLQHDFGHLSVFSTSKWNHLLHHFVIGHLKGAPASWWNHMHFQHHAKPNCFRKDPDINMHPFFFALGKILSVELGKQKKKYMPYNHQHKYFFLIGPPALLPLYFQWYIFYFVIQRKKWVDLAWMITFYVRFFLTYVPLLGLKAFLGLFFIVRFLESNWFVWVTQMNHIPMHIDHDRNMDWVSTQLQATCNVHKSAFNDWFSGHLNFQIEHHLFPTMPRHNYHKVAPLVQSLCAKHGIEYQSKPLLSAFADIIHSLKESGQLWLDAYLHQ
Summary of the method: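 HepG2 plated at 1 × 10^5 cells/well, cultured overnight in DMEM/10% FBS, PBS-washed, then preincubated 30 min at 37 °C with compound in DMEM with penicillin/streptomycin and 0.3% BSA. 0.1 μCi [14C]eicosatrienoic acid added and cells incubated 3 h at 37 °C; lipids saponified overnight at 55 °C with NaOH, acidified, extracted with chloroform/MeOH, separated by TLC.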

[15] = Drug metabolism in mouse hepatocytes assessed as 3-(5-(4-fluorophenyl)-4-hydroxy-2-oxooxazolidin-3-yl)phenyl hydrogen sulfate formation by LC-MS/MS analysis; type: ADME, cell-based, Hepatocyte; summary of the method: as §2

COc1cccc(N2CC(c3ccc(F)cc3)OC2=O)c1 (racemic)
Drug metabolism (Liver [1]): 0.25 to 0.65 µg/g
IC50 [2]: 8.5 nM
Stability [3]: 2.3%
Drug metabolism [4]: Metabolite_Notdetected
Stability [5]: 22.5%
Drug metabolism (Liver [6]): 0.51 to 1.21 µg/g
Drug metabolism (Liver [7]): 0.48 to 1.78 µg/g
Drug metabolism (Liver [8]): 0.83 to 2.5 µg/g
Drug metabolism [9]: Metabolite_Notdetected
Drug metabolism (Liver [10]): 4.41 to 12.9 µg/g
Drug metabolism [11]: Metabolite_Notdetected
Drug metabolism [12]: Metabolite_Notdetected
Drug metabolism (Liver [13]): Metabolite_Notdetected
IC50 [14]: 4.1 nM
Drug metabolism [15]: Metabolite_Notdetected
